These results are taken from ChEMBL document CHEMBL2202986, “Guaianolide sesquiterpene lactones, a source to discover agents that selectively inhibit acute myelogenous leukemia stem and progenitor cells” (J Med Chem, 2012).

The nature of series [1]: Antitumor activity against human leukemia stem/progenitor cells xenografted in NOD/SCID mouse assessed as survival time at 100 mg/kg, po qd administered every other day total of seven doses starting from 8 weeks post grafting (reference value: 43 days). The series is classed as functional. The essentials:
(§1)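 NOD/SCID mice were sublethally irradiated (280cGay), then 6−10 h later given primary AML M5 patient cells via tail vein in PBS. From 8 weeks postinoculation, aqueous solution was given orally at 100 mg/kg every other day for seven doses. Survival was followed, Kaplan−Meier, n = 6 per treated group and n = 7 untreated controls. Survivors at day 85 had bone marrow analysed for human CD45⁺CD33⁺ cells.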
(In general: A xenograft is tissue or cells of one species grown in another, often human tumour cells in immunodeficient mice.)

The nature of series [2]: Antitumor activity against human leukemia stem/progenitor cells xenografted in NOD/SCID mouse assessed as reduction of CD45+CD33+ cells in bone marrow at 100 mg/kg, po qd administered every other day total of seven doses starting from 8 weeks post grafting measured on day 85. The series is classed as functional. Details: scale not given: the % may be the effect or the level left; call rule not given here. Put shortly:
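NOD/SCID mice, sublethally irradiated (280cGay), received primary AML M5 patient cells via tail vein in PBS 6−10 h later. From 8 weeks after engraftment, aqueous drug was given orally every other day for seven doses. Surviving mice were sacrificed on day 85 post-inoculation, and human CD45⁺CD33⁺ cells in bone marrow were measured by flow cytometry.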

Series [3] can be described thus: Drug degradation in HEPES buffer at pH 7.4 assessed as release of PTL. The series is classed as physicochemical. Put shortly: (§2)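 A 20 μL aliquot of prodrug solution was added to 980 μL HEPES buffer (pH 7.4, or below 5.0) and incubated at 37 °C. Samples were withdrawn over time, and prodrug and released parent were quantified by HPLC (mean, SD, n = 4).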
Series [4] in a line: Antitumor activity against mixed-lineage human leukemia cells xenografted in NOD/SCID mouse assessed as inhibition of cancer cell engrafting at 100 mg/kg, po qd administered every other day total of seven doses starting from 8 weeks post grafting measured on day 35. The series is classed as functional.
The subject of another series is Plasma. The series can be described thus: Drug metabolism in mouse plasma assessed as release of PTL. The series is classed as ADME, cell-free. The essentials: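 A 20 μL aliquot of prodrug solution was added to 980 μL blank mouse plasma and incubated at 37 °C. Prodrug and released parent drug concentrations were measured over time by HPLC (mean, SD, n = 4).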
Series [5] can be described thus: Antitumor activity against human leukemia stem/progenitor cells xenografted in NOD/SCID mouse assessed as survival rate at 100 mg/kg, po qd administered every other day total of seven doses starting from 8 weeks post grafting measured on day 85. Format: functional. The essentials: as §1
The nature of series [6]: Drug degradation in mouse plasma assessed as release of PTL up to 2.5 hrs. The conditions noted are these: pH 7.4.
Series [7] in a line: Antitumor activity against mixed-lineage human leukemia cells xenografted in NOD/SCID mouse assessed as reduction of CD45+CD33+ cells in bone marrow at 100 mg/kg, po qd administered every other day total of seven doses starting from 8 weeks post grafting measured on day 35 (reference value: 9.8 %). Format: functional, Leukemia cell. Details: scale not given: the % may be the effect or the level left.

Series [8] can be described thus: Drug degradation in HEPES buffer at pH <5 assessed as release of PTL. Format: physicochemical. Put shortly: as §2

Each structure is given as a SMILES string.

Usually inhibition in vivo stands for the share of the control response that was lost under treatment. `C/C1=C\CC[C@@]2(C)O[C@@H]2[C@H]2OC(=O)[C@@H](CN(C)C)[C@@H]2CC1.O=C(O)/C=C/C(=O)O` [(DIMETHYLAMINO)PARTHENOLIDE FUMARIC ACID SALT]: the Survival in series [1] turned out to be 66 days. Moreover, the Activity in series [2] turned out to be 35%; in series [7], 5.7%. In addition, the figures for the Drug degradation result in series [3], in [6] and in series [8] were “Active”, 0.1 µg/mL and “Not Active”, respectively. The inhibition in vivo at 100 mg/kg in [4] is 42%. Also, the Drug metabolism result in the series on Plasma is recorded as “Active”. In series [5], the survival at 100 mg/kg came to 17%.
